Laboratory results reported in publication PMC7355085 (ACS chemical neuroscience, 2016).
Where two headings read alike, the source gives them in different places.

Assays:
GSK3β [1] = biological target: T1, GSK3β (Homo sapiens, UniProt P49841); format: biochemical
CDK5/p25 = CDK5/p25 (Homo sapiens, UniProt Q00535); test: ADP-Glo kinase luminescent assay, CDK5/p25 inhibition; format: biochemical
SH-SY5Y cells [2] = test: Aβ42-induced tau phosphorylation in SH-SY5Y cells; format: cell-based, human
Summary of the method: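 SH-SY5Y cells were seeded at 3 × 10^5 cells/mL in DMEM/F12 with 1% FBS. […] Lysates in pyrophosphate buffer pH 7.4, 10 μg/lane, 10% SDS-PAGE, PVDF; primary antibodies 2 h at room temperature; β-actin loading control.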

other 18 kinases = test: Kinase selectivity panel; format: biochemical; settings: 224 μM; p > 0.05
SH-SY5Y cells [3] = test: Neuroprotection against Aβ42-induced cytotoxicity, cell viability assay; format: cell-based, human; settings: 1 112 μM; combinations with LiCl 10 mM or TDZD-8 10 μM; 10 μM Aβ42, 72 h
PKC = PKC (Homo sapiens, UniProt P17252); test: Kinase selectivity panel; format: biochemical; settings: read-out: Inhibition against PKC
SH-SY5Y cells [4] = test: Morphological changes of SH-SY5Y cells; format: cell-based, human
Summary of the method: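 SH-SY5Y cultures (37 °C, humidified, 5% CO2) were examined by microscopy after 72 h. Conditions were 0.2% DMSO vehicle control, 10 μM Aβ42 alone, or test compound pretreatment followed by 10 μM Aβ42. Read-out was differentiation state and neurite extension or retraction.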

GSK3β [5] = biological target: T1, GSK3β; test: GSK3β enzyme kinetics; format: biochemical; settings: noncompetitive inhibition with respect to ATP, GS2 constant at 17 μM, varying ATP
Summary of the method: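 Substrate GS2 held at 17 μM while ATP and test compound concentrations were varied. Vehicle was 5% DMSO. Quadruplicates from each of two independent experiments; means ± SEM.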

AKT1 = AKT1 (Homo sapiens, UniProt P31749); test: Kinase selectivity panel; format: biochemical; settings: read-out: Inhibition against AKT1
GSK3β [6] = biological target: T1, GSK3β; test: Promiscuous aggregation assay: GSK3β inhibition with Triton X-100; format: biochemical
CK2 = CK2 (Homo sapiens, UniProt P68400); test: Kinase selectivity panel; format: biochemical; settings: read-out: Inhibition against CK2
SH-SY5Y cells [7] = test: Cell viability / cytotoxicity assessment in SH-SY5Y cells; format: cell-based, human

T1 sequence (P49841 whole entry): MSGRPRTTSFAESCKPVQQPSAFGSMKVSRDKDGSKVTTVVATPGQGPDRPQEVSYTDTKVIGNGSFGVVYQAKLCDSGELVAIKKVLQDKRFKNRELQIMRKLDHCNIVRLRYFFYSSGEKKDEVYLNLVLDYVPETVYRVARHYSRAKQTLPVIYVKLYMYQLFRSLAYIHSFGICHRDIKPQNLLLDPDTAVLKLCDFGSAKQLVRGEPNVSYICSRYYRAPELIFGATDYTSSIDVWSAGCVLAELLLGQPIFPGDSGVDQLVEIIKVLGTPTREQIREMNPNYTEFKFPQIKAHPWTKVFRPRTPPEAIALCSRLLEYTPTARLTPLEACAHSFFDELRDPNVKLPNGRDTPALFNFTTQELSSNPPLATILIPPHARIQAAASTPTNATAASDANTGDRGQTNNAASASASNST
CDK5/p25, sequence (Q00535 whole entry): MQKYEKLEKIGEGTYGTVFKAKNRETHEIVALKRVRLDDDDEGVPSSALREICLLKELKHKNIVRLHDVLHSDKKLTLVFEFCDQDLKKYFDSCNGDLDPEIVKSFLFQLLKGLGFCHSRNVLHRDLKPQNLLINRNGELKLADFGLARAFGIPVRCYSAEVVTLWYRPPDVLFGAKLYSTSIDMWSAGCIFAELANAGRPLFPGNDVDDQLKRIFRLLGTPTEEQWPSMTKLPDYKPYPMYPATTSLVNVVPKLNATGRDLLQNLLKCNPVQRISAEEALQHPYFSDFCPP
CDK5/p25, sequence (Q15078 99-307 partner limits assumed): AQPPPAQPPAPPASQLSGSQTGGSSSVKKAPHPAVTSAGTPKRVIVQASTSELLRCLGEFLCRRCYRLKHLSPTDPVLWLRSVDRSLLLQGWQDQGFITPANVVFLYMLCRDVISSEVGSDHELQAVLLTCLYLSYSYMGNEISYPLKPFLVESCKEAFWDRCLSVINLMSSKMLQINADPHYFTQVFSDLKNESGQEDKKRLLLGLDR
AKT1, sequence (P31749 whole entry): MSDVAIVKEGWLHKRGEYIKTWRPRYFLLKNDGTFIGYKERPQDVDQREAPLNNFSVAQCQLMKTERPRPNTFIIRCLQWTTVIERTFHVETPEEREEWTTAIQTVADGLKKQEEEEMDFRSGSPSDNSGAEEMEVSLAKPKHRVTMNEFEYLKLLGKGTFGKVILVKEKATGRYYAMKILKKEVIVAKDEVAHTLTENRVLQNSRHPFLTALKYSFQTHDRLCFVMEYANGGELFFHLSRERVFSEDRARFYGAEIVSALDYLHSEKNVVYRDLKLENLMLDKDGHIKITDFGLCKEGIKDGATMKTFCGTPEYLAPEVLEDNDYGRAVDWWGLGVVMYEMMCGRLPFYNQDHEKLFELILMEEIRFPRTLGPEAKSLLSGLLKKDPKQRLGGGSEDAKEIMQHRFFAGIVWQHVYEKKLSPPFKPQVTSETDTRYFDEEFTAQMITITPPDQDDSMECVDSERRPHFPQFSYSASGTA
CK2, sequence (P68400 whole entry): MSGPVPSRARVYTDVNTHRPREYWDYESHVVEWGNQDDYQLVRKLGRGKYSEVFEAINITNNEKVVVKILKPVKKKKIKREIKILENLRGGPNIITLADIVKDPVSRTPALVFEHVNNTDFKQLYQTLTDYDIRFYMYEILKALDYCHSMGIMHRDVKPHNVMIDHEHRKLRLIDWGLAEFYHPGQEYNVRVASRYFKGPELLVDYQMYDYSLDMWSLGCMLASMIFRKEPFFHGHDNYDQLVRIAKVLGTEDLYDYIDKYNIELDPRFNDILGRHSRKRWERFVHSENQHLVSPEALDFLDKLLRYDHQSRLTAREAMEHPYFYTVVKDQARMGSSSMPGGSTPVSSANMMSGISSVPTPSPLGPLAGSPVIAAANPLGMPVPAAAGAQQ

3’-methoxymaysin [Compound 2] showed an IC50 (GSK3β [1]; read-out: IC50, GSK3β inhibition, 25 μM ATP, 1 h, room temperature) of 288 µM and an IC50 (CDK5/p25; read-out: IC50, CDK5/p25) of over 15000 µM.

With `O=c1cc(-c2ccc(O)c(O)c2)oc2cc(O)c([C@@H]3O[C@H](CO)[C@@H](O)[C@H](O)[C@H]3O)c(O)c12` [Compound 1, isoorientin] the “Decrease of GSK3β kinase activity” value (GSK3β [1]; 224 μM, compared to control (100% kinase activity), p < 0.0001) was 52.4%, the “Levels of GSK3β pS9 and total GSK3β” value (SH-SY5Y cells [2]; co-incubation of 1 with 10 μM Aβ42, 72 h, compared to untreated cells, p > 0.05) was “No significant change” and the “Inhibition of other 18 kinases of the panel” value (other 18 kinases) was “did not significantly inhibit”. For the same molecule, the “Neuroprotection against cell viability loss, single concentration” value (SH-SY5Y cells [3]) was “neuroprotection against cell viability loss”, the inhibition at 224 µM (PKC) was about 30% and the Cell morphology (SH-SY5Y cells [4]; pretreatment of 28 μM 1 followed by 10 μM Aβ42, 72 h) was “Partial differentiated cells with extended neurites”. For the same molecule, the Cell morphology (SH-SY5Y cells [4]; pretreatment of 448 μM 1 followed by 10 μM Aβ42, 72 h) was “Protected differentiated cells with extended axons and dendrites”, the Ki (GSK3β [5]) was 210 ± 22 µM and the inhibition at 224 µM (AKT1) was about 30%. It also gave an IC50 (GSK3β [6]) of 192 µM, an IC50 (CDK5/p25) of over 15000 µM and an inhibition at 224 µM (CK2) of about 30%. For the same molecule, the “Dose up to which no cytotoxicity to SH-SY5Y cells was noted” value (SH-SY5Y cells [7]; 72 h) was over 896 µM and the “Effect on cell proliferation” value (SH-SY5Y cells [7]; 72 h, without Aβ42) was “slightly stimulated cell proliferation”.

`O=c1cc(-c2ccc(O)c(O)c2)oc2cc(O)cc(O)c12` [luteolin] showed an IC50 (GSK3β [6]; IC50, GSK3β, with 0.01% Triton, with 0.01% Triton X-100) of 32 µM and an IC50 (GSK3β [6]; IC50, GSK3β, without Triton, before addition of Triton X-100) of 2 µM.

With β-Amyloid fragment peptide 1–42 [Aβ42] the “Increase of tau phosphorylation at pS199/pS202 relative to untreated cells” value (SH-SY5Y cells [2]; 10 μM Aβ42, 72 h) was “approximately 3.5 fold”, the “Increase of tau phosphorylation at pS396 relative to untreated cells” value (SH-SY5Y cells [2]; 10 μM Aβ42, 72 h) was about 2.3 fold and the Cell morphology (SH-SY5Y cells [4]; 10 μM Aβ42 treatment, 72 h) was “Impaired and nondifferentiated cells with retracted neurites”. The “Inhibition of cell growth” value (SH-SY5Y cells [7]; 10 μM Aβ42) was “about 50%”.
